Experimental data from PMC3870048 (Pharmaceutical research, 2013).
≈ marks a conversion by molar mass, not a printed value. Where two headings read alike, the source gives them in different places.

What was measured:
[1] = Donor solution solubility determination; format: physicochemical; settings: saturation solubility in 0.3 M acetate buffer pH 5.0 containing 10% propylene glycol, 32°C
[2] = Stability of codrugs in 0.3 M acetate buffer pH 5.0 at 32°C; format: physicochemical; settings: 0.3 M acetate buffer pH 5.0, 32°C
Outline: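 Codrug was predissolved in ACN and spiked into prewarmed buffer (<1% ACN). 100 μl aliquots were taken at intervals, quenched with 900 μl ACN and held at -80°C. Analysis was by C18 HPLC-UV with ACN:acidic aqueous (70:30, pH 3.0) mobile phase and standards of 100–10,000 ng/ml. Data were fit to pseudo first-order kinetics; triplicate.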

[3] = In vitro diffusion studies across microneedle-treated skin; format: in vitro ADME, Yucatan miniature pig; settings: skin at end of 48 h diffusion experiment
Outline: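 Yucatan minipig skin, dermatomed 1.4-1.8 mm, pierced 20 times with a 5-needle array (100 pores per 0.95 cm2 area). Flow-through cells held at 32°C. Donor: 250 μl of excess drug in 0.3 M acetate pH 5.0 with 10% PG. Receiver: pH 7.4 water with 20% ethanol, 1.5 ml/h. At 48 h the permeation area was minced and extracted overnight in 10 ml ACN at 32°C, then analysed by HPLC; n≥3.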

[4] = earlier proof of concept study; cited from earlier work
[5] = in 43% PG, 43% ethanol containing solution; data previously reported; cited from earlier work

Row | SMILES | Solubility [1] [mM] | Pseudo first order rate constant (k) [2] [days ^−1] | Stability (approx. half-life) [2] [days] | NTX and DIC (parent drugs) in the skin [3] | formulation half-life [4] [h] | Solubility [5] [mM]
1 | Cl.O=C(Cc1ccccc1Nc1c(Cl)cccc1Cl)Oc1ccc2c3c1O[C@H]1C(=O)CC[C@@]4(O)[C@@H](C2)N(CC2CC2)CC[C@]314 [Codrug I (hydrochloride salt)] | 83.8 ± 15.4 |  |  |  |  | 
2 | O=C(Cc1ccccc1Nc1c(Cl)cccc1Cl)O[C@@H]1CC[C@@]2(O)[C@H]3Cc4ccc(O)c5c4[C@@]2(CCN3CC2CC2)[C@H]1O5 [Codrug II] |  | 0.0052 | 130.88 ± 4.94 |  |  | 
3 | O=C(Cc1ccccc1Nc1c(Cl)cccc1Cl)Oc1ccc2c3c1O[C@H]1C(=O)CC[C@@]4(O)[C@@H](C2)N(CC2CC2)CC[C@]314 [Codrug I] |  | 0.0803 | 8.72 ± 1.05 | quantifiable | 96 to 120 | 7.23 (≈ 4480 µg/mL)
